From ChEMBL document CHEMBL4145690, “Rational Design and Structure Validation of a Novel Peptide Inhibitor of the Adenomatous-Polyposis-Coli (APC)-Rho-Guanine-Nucleotide-Exchange-Factor-4 (Asef) Interaction” (J Med Chem, 2018)
Where a SMILES comes first, the peptide text is derived from it. [ ]: non-standard residue; d: D form. The star is where a group is joined. Ala(4-thiazolyl) = N[C@@H](Cc1cscn1)C(=O)O; Leu(4,5-dehydro) = C=C(C)C[C@H](N)C(=O)O; Ala(2-furyl) = N[C@@H](Cc1ccco1)C(=O)O; Ala(cHept) = N[C@@H](CC1CCCCCC1)C(=O)O; 1Nal = N[C@@H](Cc1cccc2ccccc12)C(=O)O; 2Nal = N[C@@H](Cc1ccc2ccccc2c1)C(=O)O; Ala(cPent) = N[C@@H](CC1CCCC1)C(=O)O; Met(O2) = CS(=O)(=O)CC[C@H](N)C(=O)O; Gly(octyl) = CCCCCCCC[C@H](N)C(=O)O; Gly(cPent) = N[C@H](C(=O)O)C1CCCC1; Ala(cPr) = N[C@@H](CC1CC1)C(=O)O; Met(O) = CS(=O)CC[C@H](N)C(=O)O; 2Thi = N[C@@H](Cc1cccs1)C(=O)O; 3Thi = N[C@@H](Cc1ccsc1)C(=O)O; Cha = N[C@@H](CC1CCCCC1)C(=O)O; Aic = NC1(C(=O)O)Cc2ccccc2C1; Cba = N[C@@H](CC1CCC1)C(=O)O; Chg = N[C@H](C(=O)O)C1CCCCC1; Phg = N[C@H](C(=O)O)c1ccccc1; Tle = CC(C)(C)[C@H](N)C(=O)O; Ac8c = NC1(C(=O)O)CCCCCCC1; Pra = C#CC[C@H](N)C(=O)O; Cbz = O=C(OCc1ccccc1)*

target: Adenomatous polyposis coli protein (Homo sapiens, UniProt P25054); assay: Binding affinity to APC protein (303 to 739 residues) (unknown origin) incubated for 60 mins followed by probe addition and measured after 60 mins by competitive fluorescence polarization assay
Sequence (P25054 whole entry, the tested form may be a part): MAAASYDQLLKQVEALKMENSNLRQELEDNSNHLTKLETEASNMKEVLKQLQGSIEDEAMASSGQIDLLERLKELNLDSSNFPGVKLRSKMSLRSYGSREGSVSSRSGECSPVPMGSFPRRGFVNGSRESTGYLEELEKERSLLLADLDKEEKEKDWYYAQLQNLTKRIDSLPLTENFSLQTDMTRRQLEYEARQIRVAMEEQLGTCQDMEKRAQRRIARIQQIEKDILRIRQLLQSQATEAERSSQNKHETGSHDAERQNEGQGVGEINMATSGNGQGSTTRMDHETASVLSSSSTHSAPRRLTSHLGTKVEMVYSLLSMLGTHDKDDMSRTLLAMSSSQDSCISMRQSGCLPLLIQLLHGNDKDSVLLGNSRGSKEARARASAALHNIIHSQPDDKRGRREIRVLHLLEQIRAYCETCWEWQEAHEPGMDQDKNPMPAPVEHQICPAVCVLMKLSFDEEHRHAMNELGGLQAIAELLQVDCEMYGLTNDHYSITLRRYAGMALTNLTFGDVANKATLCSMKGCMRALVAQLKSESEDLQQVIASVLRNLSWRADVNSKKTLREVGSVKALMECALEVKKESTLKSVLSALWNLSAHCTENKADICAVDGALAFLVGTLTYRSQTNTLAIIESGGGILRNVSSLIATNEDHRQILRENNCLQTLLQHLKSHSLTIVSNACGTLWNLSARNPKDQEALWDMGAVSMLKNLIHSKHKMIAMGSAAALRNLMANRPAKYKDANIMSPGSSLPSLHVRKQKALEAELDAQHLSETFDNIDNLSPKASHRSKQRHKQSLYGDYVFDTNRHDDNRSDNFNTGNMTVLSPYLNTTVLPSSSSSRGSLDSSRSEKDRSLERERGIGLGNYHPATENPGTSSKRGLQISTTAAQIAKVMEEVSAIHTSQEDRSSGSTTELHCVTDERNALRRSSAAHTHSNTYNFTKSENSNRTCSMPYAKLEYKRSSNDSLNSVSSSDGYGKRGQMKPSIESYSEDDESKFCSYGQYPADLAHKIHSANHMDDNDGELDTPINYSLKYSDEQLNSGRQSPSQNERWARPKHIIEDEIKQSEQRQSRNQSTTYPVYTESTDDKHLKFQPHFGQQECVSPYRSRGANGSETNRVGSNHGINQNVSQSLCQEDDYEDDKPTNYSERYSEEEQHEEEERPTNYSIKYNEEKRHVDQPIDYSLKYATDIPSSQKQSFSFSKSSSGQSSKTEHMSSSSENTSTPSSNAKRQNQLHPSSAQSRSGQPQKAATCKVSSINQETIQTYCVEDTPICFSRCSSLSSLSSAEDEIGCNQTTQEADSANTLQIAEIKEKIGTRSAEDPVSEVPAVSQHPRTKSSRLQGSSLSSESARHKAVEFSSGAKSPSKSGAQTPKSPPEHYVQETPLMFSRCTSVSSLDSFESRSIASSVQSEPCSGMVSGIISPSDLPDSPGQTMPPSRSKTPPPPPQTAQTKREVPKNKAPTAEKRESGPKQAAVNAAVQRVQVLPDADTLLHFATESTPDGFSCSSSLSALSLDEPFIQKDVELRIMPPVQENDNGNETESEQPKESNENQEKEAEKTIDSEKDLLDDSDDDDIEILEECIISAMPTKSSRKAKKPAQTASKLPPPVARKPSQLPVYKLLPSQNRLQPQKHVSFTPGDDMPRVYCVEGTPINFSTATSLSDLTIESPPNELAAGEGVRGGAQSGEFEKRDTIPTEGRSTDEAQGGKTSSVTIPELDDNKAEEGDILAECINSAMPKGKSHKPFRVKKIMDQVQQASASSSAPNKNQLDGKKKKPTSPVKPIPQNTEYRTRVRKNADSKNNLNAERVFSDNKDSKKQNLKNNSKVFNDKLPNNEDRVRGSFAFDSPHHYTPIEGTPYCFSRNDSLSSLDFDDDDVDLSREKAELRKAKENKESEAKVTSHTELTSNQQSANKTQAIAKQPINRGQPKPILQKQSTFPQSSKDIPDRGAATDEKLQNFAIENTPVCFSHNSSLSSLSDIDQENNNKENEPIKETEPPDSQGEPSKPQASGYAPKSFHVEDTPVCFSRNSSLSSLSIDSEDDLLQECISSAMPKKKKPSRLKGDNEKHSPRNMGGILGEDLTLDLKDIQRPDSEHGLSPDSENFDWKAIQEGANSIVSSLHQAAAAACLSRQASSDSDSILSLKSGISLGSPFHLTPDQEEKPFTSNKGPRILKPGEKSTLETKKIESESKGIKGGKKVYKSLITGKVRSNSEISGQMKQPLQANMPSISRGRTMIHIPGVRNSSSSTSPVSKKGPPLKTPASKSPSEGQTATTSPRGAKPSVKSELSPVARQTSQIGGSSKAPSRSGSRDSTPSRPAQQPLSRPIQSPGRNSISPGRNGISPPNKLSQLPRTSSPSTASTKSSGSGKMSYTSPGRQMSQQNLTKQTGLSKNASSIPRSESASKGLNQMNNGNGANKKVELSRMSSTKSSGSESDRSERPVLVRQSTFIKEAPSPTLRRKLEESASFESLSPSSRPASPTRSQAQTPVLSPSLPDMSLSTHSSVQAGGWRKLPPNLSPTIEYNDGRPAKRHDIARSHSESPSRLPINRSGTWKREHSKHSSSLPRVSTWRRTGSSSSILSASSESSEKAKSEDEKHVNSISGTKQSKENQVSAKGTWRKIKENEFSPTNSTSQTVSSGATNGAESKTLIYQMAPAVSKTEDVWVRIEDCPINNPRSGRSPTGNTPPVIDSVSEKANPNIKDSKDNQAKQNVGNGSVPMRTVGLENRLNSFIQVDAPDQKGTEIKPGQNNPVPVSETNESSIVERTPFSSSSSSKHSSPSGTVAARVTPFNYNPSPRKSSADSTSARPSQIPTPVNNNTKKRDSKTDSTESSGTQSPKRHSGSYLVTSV
Method in brief: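 Peptide in DMSO preincubated with protein 60 min at room temperature with shaking; probe added, then 60 min more. Controls: blank, tracer only, complex only. IC50 from dose-response curves, mean of three independent experiments.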

Row | Structure (SMILES) | IC50 [µM]
1 | CC(C)C[C@H](NC(=O)[C@@H](NC(=O)[C@H](CCC(=O)O)NC(=O)CNC(=O)[C@H](C)NC(=O)OCc1ccccc1)[C@H](C)O)C(=O)N[C@@H](Cc1ccc(O)cc1)C(=O)N[C@@H](CCC(=O)O)C(N)=O | 2.01
2 | C[C@H](NC(=O)OCc1ccccc1)C(=O)NCC(=O)N[C@@H](CCC(=O)O)C(=O)N[C@@H](C)C(=O)N[C@@H](CC1CCCC1)C(=O)N[C@@H](Cc1ccc(O)cc1)C(=O)N[C@@H](CCC(=O)O)C(N)=O (Cbz-AGEA[Ala(cPent)]YE-NH2) | 0.57
3 | CC(C)C[C@H](NC(=O)[C@H](CC(=O)O)NC(=O)[C@H](CCC(=O)O)NC(=O)CNC(=O)[C@H](C)NC(=O)OCc1ccccc1)C(=O)N[C@@H](Cc1ccc(O)cc1)C(=O)N[C@@H](CCC(=O)O)C(N)=O (Cbz-AGEDLYE-NH2) | 6.35
4 | CC(C)C[C@H](NC(=O)[C@H](CC(N)=O)NC(=O)[C@H](CCC(=O)O)NC(=O)CNC(=O)[C@H](C)NC(=O)OCc1ccccc1)C(=O)N[C@@H](Cc1ccc(O)cc1)C(=O)N[C@@H](CCC(=O)O)C(N)=O (Cbz-AGENLYE-NH2) | 5.19
5 | C[C@H](NC(=O)OCc1ccccc1)C(=O)NCC(=O)N[C@@H](CCC(=O)O)C(=O)N[C@@H](CO)C(=O)N[C@@H](Cc1ccccc1)C(=O)N[C@@H](Cc1ccc(O)cc1)C(=O)N[C@@H](CCC(=O)O)C(N)=O (Cbz-AGESFYE-NH2) | 4.36
6 | C[C@H](NC(=O)OCc1ccccc1)C(=O)NCC(=O)N[C@@H](CCC(=O)O)C(=O)N[C@@H](CO)C(=O)N[C@@H](Cc1c[nH]c2ccccc12)C(=O)N[C@@H](Cc1ccc(O)cc1)C(=O)N[C@@H](CCC(=O)O)C(N)=O (Cbz-AGESWYE-NH2) | 10.5
7 | C[C@H](NC(=O)OCc1ccccc1)C(=O)NCC(=O)N[C@@H](CCC(=O)O)C(=O)N[C@@H](CO)C(=O)N[C@@H](Cc1ccc(O)cc1)C(=O)N[C@@H](Cc1ccc(O)cc1)C(=O)N[C@@H](CCC(=O)O)C(N)=O (Cbz-AGESYYE-NH2) | 5.07
8 | C[C@H](NC(=O)OCc1ccccc1)C(=O)NCC(=O)N[C@@H](CCC(=O)O)C(=O)N[C@@H](CO)C(=O)N[C@@H](Cc1cccc2ccccc12)C(=O)N[C@@H](Cc1ccc(O)cc1)C(=O)N[C@@H](CCC(=O)O)C(N)=O (Cbz-AGES[1Nal]YE-NH2) | 10.1
9 | C[C@H](NC(=O)OCc1ccccc1)C(=O)NCC(=O)N[C@@H](CCC(=O)O)C(=O)N[C@@H](CO)C(=O)N[C@@H](Cc1ccc2ccccc2c1)C(=O)N[C@@H](Cc1ccc(O)cc1)C(=O)N[C@@H](CCC(=O)O)C(N)=O (Cbz-AGES[2Nal]YE-NH2) | 3.96
10 | C[C@H](NC(=O)OCc1ccccc1)C(=O)NCC(=O)N[C@@H](CCC(=O)O)C(=O)N[C@@H](CO)C(=O)NC1(C(=O)N[C@@H](Cc2ccc(O)cc2)C(=O)N[C@@H](CCC(=O)O)C(N)=O)CCCCCCC1 (Cbz-AGES[Ac8c]YE-NH2) | 10.3
11 | C[C@H](NC(=O)OCc1ccccc1)C(=O)NCC(=O)N[C@@H](CCC(=O)O)C(=O)N[C@@H](CO)C(=O)NC1(C(=O)N[C@@H](Cc2ccc(O)cc2)C(=O)N[C@@H](CCC(=O)O)C(N)=O)Cc2ccccc2C1 (Cbz-AGES[Aic]YE-NH2) | 25.6
12 | C[C@H](NC(=O)OCc1ccccc1)C(=O)NCC(=O)N[C@@H](CCC(=O)O)C(=O)N[C@@H](CO)C(=O)N[C@@H](CC1CCCCCC1)C(=O)N[C@@H](Cc1ccc(O)cc1)C(=O)N[C@@H](CCC(=O)O)C(N)=O (Cbz-AGES[Ala(cHept)]YE-NH2) | 1.94
13 | C[C@H](NC(=O)OCc1ccccc1)C(=O)NCC(=O)N[C@@H](CCC(=O)O)C(=O)N[C@@H](CO)C(=O)N[C@@H](CC1CCCCC1)C(=O)N[C@@H](Cc1ccc(O)cc1)C(=O)N[C@@H](CCC(=O)O)C(N)=O (Cbz-AGES[Cha]YE-NH2) | 1.3
14 | C[C@H](NC(=O)OCc1ccccc1)C(=O)NCC(=O)N[C@@H](CCC(=O)O)C(=O)N[C@@H](CO)C(=O)N[C@H](C(=O)N[C@@H](Cc1ccc(O)cc1)C(=O)N[C@@H](CCC(=O)O)C(N)=O)C1CCCCC1 (Cbz-AGES[Chg]YE-NH2) | 2.95
15 | C[C@H](NC(=O)OCc1ccccc1)C(=O)NCC(=O)N[C@@H](CCC(=O)O)C(=O)N[C@@H](CO)C(=O)N[C@H](C(=O)N[C@@H](Cc1ccc(O)cc1)C(=O)N[C@@H](CCC(=O)O)C(N)=O)C1CCCC1 (Cbz-AGES[Gly(cPent)]YE-NH2) | 4.07
16 | C[C@H](NC(=O)OCc1ccccc1)C(=O)NCC(=O)N[C@@H](CCC(=O)O)C(=O)N[C@@H](CO)C(=O)N[C@H](C(=O)N[C@@H](Cc1ccc(O)cc1)C(=O)N[C@@H](CCC(=O)O)C(N)=O)c1ccccc1 (Cbz-AGES[Phg]YE-NH2) | 4.29

Continued, values first:

Row | IC50 [µM] | Structure (SMILES)
17 | 1.51 | CC(C)C[C@H](NC(=O)[C@H](CS)NC(=O)[C@H](CCC(=O)O)NC(=O)CNC(=O)[C@H](C)NC(=O)OCc1ccccc1)C(=O)N[C@@H](Cc1ccc(O)cc1)C(=O)N[C@@H](CCC(=O)O)C(N)=O (Cbz-AGECLYE-NH2)
18 | 109 | C[C@H](NC(=O)OCc1ccccc1)C(=O)NCC(=O)N[C@@H](CCC(=O)O)C(=O)N[C@@H](CO)C(=O)NCC(=O)N[C@@H](Cc1ccc(O)cc1)C(=O)N[C@@H](CCC(=O)O)C(N)=O (Cbz-AGESGYE-NH2)
19 | 50.6 | C[C@H](NC(=O)OCc1ccccc1)C(=O)NCC(=O)N[C@@H](CCC(=O)O)C(=O)N[C@@H](CO)C(=O)N[C@@H](Cc1c[nH]cn1)C(=O)N[C@@H](Cc1ccc(O)cc1)C(=O)N[C@@H](CCC(=O)O)C(N)=O (Cbz-AGESHYE-NH2)
20 | 3.85 | CC[C@H](C)[C@H](NC(=O)[C@H](CO)NC(=O)[C@H](CCC(=O)O)NC(=O)CNC(=O)[C@H](C)NC(=O)OCc1ccccc1)C(=O)N[C@@H](Cc1ccc(O)cc1)C(=O)N[C@@H](CCC(=O)O)C(N)=O (Cbz-AGESIYE-NH2)
21 | 3.3 | CSCC[C@H](NC(=O)[C@H](CO)NC(=O)[C@H](CCC(=O)O)NC(=O)CNC(=O)[C@H](C)NC(=O)OCc1ccccc1)C(=O)N[C@@H](Cc1ccc(O)cc1)C(=O)N[C@@H](CCC(=O)O)C(N)=O (Cbz-AGESMYE-NH2)
22 | 12.4 | CC(C)[C@H](NC(=O)[C@H](CO)NC(=O)[C@H](CCC(=O)O)NC(=O)CNC(=O)[C@H](C)NC(=O)OCc1ccccc1)C(=O)N[C@@H](Cc1ccc(O)cc1)C(=O)N[C@@H](CCC(=O)O)C(N)=O (Cbz-AGESVYE-NH2)
23 | 4.01 | C[C@H](NC(=O)OCc1ccccc1)C(=O)NCC(=O)N[C@@H](CCC(=O)O)C(=O)N[C@@H](CO)C(=O)N[C@@H](Cc1cccs1)C(=O)N[C@@H](Cc1ccc(O)cc1)C(=O)N[C@@H](CCC(=O)O)C(N)=O (Cbz-AGES[2Thi]YE-NH2)
24 | 6.86 | C[C@H](NC(=O)OCc1ccccc1)C(=O)NCC(=O)N[C@@H](CCC(=O)O)C(=O)N[C@@H](CO)C(=O)N[C@@H](Cc1ccsc1)C(=O)N[C@@H](Cc1ccc(O)cc1)C(=O)N[C@@H](CCC(=O)O)C(N)=O (Cbz-AGES[3Thi]YE-NH2)
25 | 6.95 | C[C@H](NC(=O)OCc1ccccc1)C(=O)NCC(=O)N[C@@H](CCC(=O)O)C(=O)N[C@@H](CO)C(=O)N[C@@H](Cc1ccco1)C(=O)N[C@@H](Cc1ccc(O)cc1)C(=O)N[C@@H](CCC(=O)O)C(N)=O (Cbz-AGES[Ala(2-furyl)]YE-NH2)
26 | 16.4 | C[C@H](NC(=O)OCc1ccccc1)C(=O)NCC(=O)N[C@@H](CCC(=O)O)C(=O)N[C@@H](CO)C(=O)N[C@@H](Cc1cscn1)C(=O)N[C@@H](Cc1ccc(O)cc1)C(=O)N[C@@H](CCC(=O)O)C(N)=O (Cbz-AGES[Ala(4-thiazolyl)]YE-NH2)
27 | 0.62 | C[C@H](NC(=O)OCc1ccccc1)C(=O)NCC(=O)N[C@@H](CCC(=O)O)C(=O)N[C@@H](CO)C(=O)N[C@@H](CC1CCCC1)C(=O)N[C@@H](Cc1ccc(O)cc1)C(=O)N[C@@H](CCC(=O)O)C(N)=O (Cbz-AGES[Ala(cPent)]YE-NH2)
28 | 1.26 | C[C@H](NC(=O)OCc1ccccc1)C(=O)NCC(=O)N[C@@H](CCC(=O)O)C(=O)N[C@@H](CO)C(=O)N[C@@H](CC1CC1)C(=O)N[C@@H](Cc1ccc(O)cc1)C(=O)N[C@@H](CCC(=O)O)C(N)=O (Cbz-AGES[Ala(cPr)]YE-NH2)
29 | 1.53 | C[C@H](NC(=O)OCc1ccccc1)C(=O)NCC(=O)N[C@@H](CCC(=O)O)C(=O)N[C@@H](CO)C(=O)N[C@@H](CC1CCC1)C(=O)N[C@@H](Cc1ccc(O)cc1)C(=O)N[C@@H](CCC(=O)O)C(N)=O (Cbz-AGES[Cba]YE-NH2)
30 | 3.02 | CCCCCCCC[C@H](NC(=O)[C@H](CO)NC(=O)[C@H](CCC(=O)O)NC(=O)CNC(=O)[C@H](C)NC(=O)OCc1ccccc1)C(=O)N[C@@H](Cc1ccc(O)cc1)C(=O)N[C@@H](CCC(=O)O)C(N)=O (Cbz-AGES[Gly(octyl)]YE-NH2)
31 | 3.64 | C=C(C)C[C@H](NC(=O)[C@H](CO)NC(=O)[C@H](CCC(=O)O)NC(=O)CNC(=O)[C@H](C)NC(=O)OCc1ccccc1)C(=O)N[C@@H](Cc1ccc(O)cc1)C(=O)N[C@@H](CCC(=O)O)C(N)=O (Cbz-AGES[Leu(4,5-dehydro)]YE-NH2)
32 | 5.73 | C[C@H](NC(=O)OCc1ccccc1)C(=O)NCC(=O)N[C@@H](CCC(=O)O)C(=O)N[C@@H](CO)C(=O)N[C@@H](CCS(C)(=O)=O)C(=O)N[C@@H](Cc1ccc(O)cc1)C(=O)N[C@@H](CCC(=O)O)C(N)=O (Cbz-AGES[Met(O2)]YE-NH2)
33 | 13.9 | C[C@H](NC(=O)OCc1ccccc1)C(=O)NCC(=O)N[C@@H](CCC(=O)O)C(=O)N[C@@H](CO)C(=O)N[C@@H](CC[S+](C)[O-])C(=O)N[C@@H](Cc1ccc(O)cc1)C(=O)N[C@@H](CCC(=O)O)C(N)=O (stereo not given in full) (Cbz-AGES[Met(O)]YE-NH2)
34 | 30.8 | C#CC[C@H](NC(=O)[C@H](CO)NC(=O)[C@H](CCC(=O)O)NC(=O)CNC(=O)[C@H](C)NC(=O)OCc1ccccc1)C(=O)N[C@@H](Cc1ccc(O)cc1)C(=O)N[C@@H](CCC(=O)O)C(N)=O (Cbz-AGES[Pra]YE-NH2)
35 | 31.5 | C[C@H](NC(=O)OCc1ccccc1)C(=O)NCC(=O)N[C@@H](CCC(=O)O)C(=O)N[C@@H](CO)C(=O)N[C@H](C(=O)N[C@@H](Cc1ccc(O)cc1)C(=O)N[C@@H](CCC(=O)O)C(N)=O)C(C)(C)C (Cbz-AGES[Tle]YE-NH2)
